Laboratory results as given in ChEMBL document CHEMBL1133942, “Synthesis and bioactivities of novel pyridazine derivatives: inhibitors of interleukin-1 beta (IL-1beta) production” (Bioorg Med Chem Lett, 2001).
The source made the active and inactive calls. No cut-off for these calls is given here.

What was measured:
HL-60 = test: Inhibitory concentration against interleukin-1 beta production in HL-60 cells stimulated with lipopolysaccharide (LPS).; type: functional, cell-based; conditions: Homo sapiens
Outline: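 IC50 obtained by comparing IL-1β yield with an untreated control to which no test compound was added.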

Mus musculus [1] = test: Observation of behavior in mice following 30 mg/kg i.p. administration; No significant change.; type: functional, organism-based; parameters: dose 30 mg/kg
Mus musculus [2] = test: Observation of behavior in mice after ip administration at the dose of 30 mg/kg; Depression of spontaneous locomotor activity; type: functional, organism-based; parameters: dose 30 mg/kg
Mus musculus [3] = test: Observation of behavior in mice after ip administration at the dose of 30 mg/kg; symptoms were tremor, dyspnea, difficulty in walking and death; type: functional, organism-based; parameters: dose 30 mg/kg
Mus musculus [4] = species: Mus musculus; test: Number of dead mice/total number of mice used; 6/8; type: ADME, organism-based; conditions: in vivo
Mus musculus [5] = test: Observation of behavior in mice after ip administration at the dose of 30 mg/kg; Weak sedation; type: functional, organism-based; parameters: dose 30 mg/kg

| SMILES | IC50 (HL-60) | Symptoms (Mus musculus [1]) | further results |
| --- | --- | --- | --- |
| COc1ccc(-c2cc(Oc3ccc(C#N)cc3)nnc2-c2ccc(OC)cc2)cc1 | > 100000 nM | No significant change | – |
| COc1ccc(-c2cc(Oc3c(F)c(F)cc(F)c3F)nnc2-c2ccc(OC)cc2)cc1 | 190 nM | No significant change | – |
| COc1ccc(-c2cc(Oc3cccc(C#N)c3)nnc2-c2ccc(OC)cc2)cc1 | 160 nM | – | – |
| COc1ccc(-c2cc(Oc3c(F)c(F)c(F)c(F)c3F)nnc2-c2ccc(OC)cc2)cc1 | 40 nM | – | Symptoms (Mus musculus [2]): Depression of spontaneous locomotor activity |
| COc1ccc(-c2cc(Oc3ccc(F)c(F)c3)nnc2-c2ccc(OC)cc2)cc1 | 460 nM | – | – |
| COc1ccc(-c2cc(Oc3cccc(F)c3F)nnc2-c2ccc(OC)cc2)cc1 | 120 nM | No significant change | – |
| COc1ccc(-c2cc(Oc3ccc(F)cc3F)nnc2-c2ccc(OC)cc2)cc1 | 2320 nM | – | Symptoms (Mus musculus [2]): Depression of spontaneous locomotor activity |
| COc1ccc(-c2cc(Oc3cc(F)ccc3F)nnc2-c2ccc(OC)cc2)cc1 | 180 nM | – | – |
| COc1ccc(-c2cc(-c3ccccc3)nnc2-c2ccc(OC)cc2)cc1 | 2810 nM | No significant change | – |
| COc1ccc(-c2cc(Oc3ccccc3C#N)nnc2-c2ccc(OC)cc2)cc1 | 150 nM | No significant change | – |
| COc1ccc(-c2cc(Oc3ccc([N+](=O)[O-])cc3)nnc2-c2ccc(OC)cc2)cc1 | 630 nM | No significant change | – |
| COc1ccc(-c2cnc(C#N)nc2-c2ccc(OC)cc2)cc1 | 2880 nM | No significant change | – |
| CCCN(c1cc(-c2ccc(OC)cc2)c(-c2ccc(OC)cc2)nn1)c1ccc(F)cc1F | 3160 nM | No significant change | – |
| COc1ccc(-c2cc(Oc3ccncc3)nnc2-c2ccc(OC)cc2)cc1 | 1240 nM | No significant change | – |
| COc1ccc(-c2cc(Oc3cccc([N+](=O)[O-])c3)nnc2-c2ccc(OC)cc2)cc1 | 2360 nM | No significant change | – |
| COc1ccc(-c2cc(Sc3ccccc3)nnc2-c2ccc(OC)cc2)cc1 | 20500 nM | No significant change | – |
| COc1ccc(-c2cc(C#N)nnc2-c2ccc(OC)cc2)cc1 | 90 nM | – | Symptoms (Mus musculus [3]): Tremor, dyspnea, difficulty in walking and death; Activity (Mus musculus [4]): 6 |
| COc1ccc(-c2cc(Nc3cc(OC)c(OC)c(OC)c3)nnc2-c2ccc(OC)cc2)cc1 | > 100000 nM | No significant change | – |
| COc1ccc(-c2ncc(C#N)nc2-c2ccc(OC)cc2)cc1 | 6600 nM | – | Symptoms (Mus musculus [5]): Weak sedation |
| COc1ccc(-c2cc(Oc3cc(F)cc(F)c3)nnc2-c2ccc(OC)cc2)cc1 | 1380 nM | No significant change | – |
| COc1ccc(-c2cc(Nc3ccc(F)cc3F)nnc2-c2ccc(OC)cc2)cc1 | 1920 nM | No significant change | – |
| COc1ccc(-c2cc(NCc3ccccc3)nnc2-c2ccc(OC)cc2)cc1 | > 100000 nM | – | – |
| COc1ccc(Oc2cc(-c3ccc(OC)cc3)c(-c3ccc(OC)cc3)nn2)cc1 | 450 nM | – | – |
| COc1ccc(-c2cc(Sc3cc(Cl)c(Cl)c(Cl)c3)nnc2-c2ccc(OC)cc2)cc1 | 200 nM | No significant change | – |
| COc1ccc(-c2cc(Oc3c(F)cccc3F)nnc2-c2ccc(OC)cc2)cc1 | 350 nM | No significant change | – |
| COc1ccc(-c2cc(Oc3ccc(Cl)cc3Cl)nnc2-c2ccc(OC)cc2)cc1 | 2540 nM | No significant change | – |
| C[C@]12C=CC(=O)C=C1CCC1[C@@H]2[C@@H](O)C[C@@]2(C)[C@H]1CC[C@]2(O)C(=O)CO (single isomer, unassigned) [PREDNISOLONE] | 760 nM | inactive | – |
| COc1ccc(-c2cc(Sc3ccc(F)cc3F)nnc2-c2ccc(OC)cc2)cc1 | 1870 nM | – | Symptoms (Mus musculus [5]): Weak sedation |
| COc1ccc(-c2cc(Oc3ccccc3)nnc2-c2ccc(OC)cc2)cc1 | 100 nM | No significant change | – |
